p-CIP stab down: p/CIP-EGFP fusion destabilizers, primary screen, fluorescence, F442A cells; 16 h; hit rate 0.01% among 290,000; decrease of EGFP signal, % at 10 µM; Q05BA5; AID 1984, 2009;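 active means EGFP signal decrease of at least 30% at 10 µM or well 3 SD below plate mean, unless failing retest; inactive means the rest, including hits failing retest or dose response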
PHOSPHO1 block: PubChem AID 1565; inhibition, % at 13.3 µM; recombinant PHOSPHO1, absorbance phosphatase assay; Phosphoethanolamine/phosphocholine phosphatase (Homo sapiens), Q8TCT1; hit rate 1.1% among 290,000; in the data active means inhibition above about 60%
Target sequence (Q8TCT1 whole entry, looked up): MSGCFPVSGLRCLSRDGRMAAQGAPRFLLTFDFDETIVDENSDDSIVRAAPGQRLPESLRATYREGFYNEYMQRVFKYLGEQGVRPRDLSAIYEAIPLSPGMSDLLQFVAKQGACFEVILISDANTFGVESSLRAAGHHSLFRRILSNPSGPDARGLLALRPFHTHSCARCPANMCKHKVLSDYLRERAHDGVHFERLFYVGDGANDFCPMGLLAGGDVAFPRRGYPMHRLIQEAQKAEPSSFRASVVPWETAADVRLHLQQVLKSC
APOBEC3A inh: APOBEC3A ssDNA deaminase inhibitors, primary screen, selectivity assay for APOBEC3G inhibitor project, biochemical, FAM/TAMRA oligo cleavage fluorescence. DNA dC->dU-editing enzyme APOBEC-3A (Homo sapiens), P31941. recombinant A3A, FAM/TAMRA ssDNA deamination fluorescence. hit rate 0.41% among 330,000. inhibition, % at 20 µM;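 active means at least 40% inhibition at 20 µM here, with at most 30% in a related deaminase screen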
Target sequence (P31941 whole entry, looked up): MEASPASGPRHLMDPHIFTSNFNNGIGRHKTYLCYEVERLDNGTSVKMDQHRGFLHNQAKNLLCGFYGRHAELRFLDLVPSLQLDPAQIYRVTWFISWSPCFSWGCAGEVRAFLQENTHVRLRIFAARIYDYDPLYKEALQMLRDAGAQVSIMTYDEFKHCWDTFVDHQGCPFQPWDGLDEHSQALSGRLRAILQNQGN
A3G deaminase: APOBEC3G DNA deaminase inhibitors, primary screen, biochemical, fluorescence, single-stranded DNA substrate, uHTS. DNA dC->dU-editing enzyme APOBEC-3G (Homo sapiens), Q9HC16. recombinant A3G, ssDNA deamination FAM/TAMRA fluorescence. inhibition, % at 20 µM. hit rate 0.28% among 330,000. AID 493012, 2011;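 active means inhibition of at least 40% at 20 µM, with no more than 30% in the related APOBEC3A deaminase screen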
TbMetRS inhib: T. brucei MetRS inhibitors, primary screen, biochemical, luminescence; purified T. brucei MetRS, ATP depletion, Kinase-Glo luminescence; hit rate 0.4% among 360,000; methionyl-tRNA synthetase (Trypanosoma brucei brucei); AID 624268, 2012; inhibition, % at 11.9 µM;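 active means inhibition above a per-plate cutoff of the control wells' mean inhibition plus 3 SD, cut at about 5.5% in these data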
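Dosing: 11.9 µM single point; system: parasite MetRS enzyme; technique: luminescence of leftover ATP; times: 15 min enzyme-compound preincubation, 2 h reaction, 10 min detection, 25 °C; replicates: each compound tested once; read-out basis: percent inhibition relative to median high and low control wells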
TbMetRS confirm: T. brucei MetRS inhibitors, confirmation, biochemical, luminescence. T. brucei MetRS enzyme, luminescence (ATP depletion). AID 624412, 2012. shares compounds with TbMetRS inhib. inhibition, % at 11.9 µM. hit rate 93% among 1,400; in the data active means inhibition above about 7%
Jurkat cytotox: Jurkat T cell cytotoxicity, cytotoxicity control for T. brucei MetRS inhibitor project, luminescence, high throughput; Jurkat cells viability, ATP luminescence; inhibition, % at 8.3 µM; AID 624413, 2012; shares compounds with TbMetRS inhib; hit rate 12% among 1,400; in the data active means inhibition above about 15%
Tb MetRS inh FP: T. brucei MetRS inhibitors, orthogonal assay for T. brucei MetRS inhibitor project, biochemical, fluorescence polarization. shares compounds with TbMetRS inhib. purified T. brucei MetRS. inhibition, % at 11.9 µM. hit rate 44% among 1,400; in the data active means inhibition above about 17%
Each line names hits and unclear results; the compound was inactive in the other large screens (follow-up assays come after a bar, where shown). This is a sample that favours compounds with a hit; in the whole collection about 1.8% have one here.

COc1ccc(OC)c(-n2c(SC)nnc2-c2c[nH]c3ccccc23)c1	TbMetRS inhib 9.7 | TbMetRS confirm 24.7 | Jurkat cytotox inactive | Tb MetRS inh FP inactive
CCOc1ccccc1NC(=O)c1ccc(OCC)c([N+](=O)[O-])c1	none
O=C(CCCC1=NS(=O)(=O)c2ccccc2N1)OCc1ccc(Cl)cc1	TbMetRS inhib 20.2 | TbMetRS confirm 44.2 | Jurkat cytotox inactive | Tb MetRS inh FP inactive
CN(C)c1ccc(/C=N/NC(=O)CN2CCCCC2)cc1Br	none
Cc1ccc(/C=N/n2c(-c3ccccn3)n[nH]c2=S)o1	none
CC(O)CN1C(=O)C(CC(=O)Nc2ccc(Cl)cc2)SC1=Nc1ccccc1 (stereo not given)	TbMetRS inhib 27 | TbMetRS confirm 53 | Jurkat cytotox inactive | Tb MetRS inh FP 22
Cn1nnc(NCc2cc(Br)ccc2OCc2cccs2)n1	TbMetRS inhib 20.4 | TbMetRS confirm 28.0 | Jurkat cytotox inactive | Tb MetRS inh FP inactive
COc1c(Cl)cc(Cl)cc1CNc1ccc(S(N)(=O)=O)cc1	TbMetRS inhib 15.6 | TbMetRS confirm 25.3 | Jurkat cytotox 17.4 | Tb MetRS inh FP inactive
COc1ccc(OC)c(-n2c(SCC(=O)Nc3cc(C)on3)nnc2-c2c[nH]c3ccccc23)c1	TbMetRS inhib 17.7 | TbMetRS confirm 24.9 | Jurkat cytotox inactive | Tb MetRS inh FP inactive
CCCc1ccc(-c2c(C)sc(N)c2C#N)cc1	TbMetRS inhib 26.9 | TbMetRS confirm 17.3 | Jurkat cytotox inactive | Tb MetRS inh FP inactive
COCCN1C(=O)C(CC(=O)Nc2ccc(C(C)=O)cc2)SC1=Nc1ccccc1 (stereo not given)	none
COc1ccc(Cl)cc1S(=O)(=O)N(C)CC(=O)N1CCCC1	none
CCCC(C(=O)NC1CCCC1)N(CC1CCCO1)C(=O)CNS(=O)(=O)c1ccccc1 (stereo not given)	none
CSCC[C@H](NC(=O)COc1ccc(Cl)cc1Cl)c1nc2ccccc2[nH]1	TbMetRS inhib 12 | TbMetRS confirm 24 | Jurkat cytotox inactive | Tb MetRS inh FP inactive
S=c1[nH]nc(-c2ccccn2)n1/N=C/c1cccs1	none
CCOC(=O)C(/C=C(\C#N)C(=O)OCC)=C(/N)N1CCN(c2ccccc2)CC1	TbMetRS inhib 40.5 | TbMetRS confirm 57.6 | Jurkat cytotox inactive | Tb MetRS inh FP 28.3
Cc1ccc2nc(SCC(=O)NC3CCS(=O)(=O)C3)[nH]c2c1 (stereo not given)	TbMetRS inhib 9.7 (no result: p-CIP stab down, PHOSPHO1 block) | TbMetRS confirm 36.8 | Jurkat cytotox inactive | Tb MetRS inh FP inactive
O=C(NC(Cc1ccccc1)c1nc2ccccc2[nH]1)c1ccc(Cl)c([N+](=O)[O-])c1 (stereo not given)	TbMetRS inhib 20 | TbMetRS confirm 26 | Jurkat cytotox inactive | Tb MetRS inh FP inactive
O=C(CSc1ccc(-c2ccncc2)nn1)N1CCCC1	none
CCOc1cc(/C=C2\SC(=S)N(NS(=O)(=O)c3ccccc3)C2=O)ccc1O	TbMetRS inhib 9.0 | TbMetRS confirm 18.5 | Jurkat cytotox inactive | Tb MetRS inh FP 24.5
CC1CCN(C(=O)COC(=O)c2cc(Cl)c3c(c2)OCO3)CC1	none (no result: p-CIP stab down, PHOSPHO1 block)
Cc1ccc(S(=O)(=O)N2CCN(Cc3nc4ccccc4[nH]3)CC2)cc1C	TbMetRS inhib 5.8 | TbMetRS confirm 16.8 | Jurkat cytotox inactive | Tb MetRS inh FP inactive
